Assay results taken from ChEMBL document CHEMBL1150578, “Potent antiviral potamogetonyde and potamogetonol, new furanoid labdane diterpenes from Potamogeton malaianus” (J Nat Prod, 2001).
Converted amounts (≈) assume the structure as drawn.

What was measured:
[1] = system: Mycobacterium tuberculosis; test: Antimycobacterial activity against Mycobacterium tuberculosis H37Ra by microplate alamar blue assay; type: functional
[2] = system: KB; test: Cytotoxicity against human KB cells by SRB assay; type: functional, cell-based
[3] = system: Human alphaherpesvirus 1; test: Antiviral activity against HSV1 infected in african green monkey Vero cells after 72 hrs by SRB assay; type: functional, organism-based; settings: Human alphaherpesvirus 1, Vero
Method in brief: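 HSV-1 (30 PFU) added to wells with test samples (final 20–50 µg/mL), then Vero cells plated at 1 × 10^5 cells/mL. Vero cells grown in MEM with 10% heat-inactivated FBS and antibiotics. Incubated 72 h at 37 °C, 5% CO2. Cells then fixed and stained, and OD read at 510 nm. Acyclovir was the reference.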

[4] = Cytotoxicity against human BC cells by SRB assay; type: functional, cell-based
[5] = Cytotoxicity against Aedes albopictus C6/36 cells after 24 hrs by MTT assay; type: functional, cell-based; settings: C6/36, 24 h
Method in brief: (§1)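 C6/36 cells in MEM with 10% FCS and 1.1 g/L Na2CO3, at 28 °C, antibiotic-free stock. Seeded 1.6 × 10^4 cells/well and left 48 h to attach. Exposed 24 h to 1:2 serial dilutions from 200 to 1.56 µg/mL (top dose in 1% DMSO) with penicillin/streptomycin. Then 24 h recovery in fresh medium. MTT 4 h, formazan dissolved in DMSO/glycine buffer pH 10.5, OD 570 nm. Four wells per point; IC50 by metabolic competence.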

[6] = system: Vero; test: Cytotoxicity against african green monkey Vero cells by SRB assay; type: cell-based; settings: Chlorocebus sabaeus
[7] = Cytotoxicity against Spodoptera frugiperda Sf9 cells after 24 hrs by MTT assay; type: functional, cell-based; settings: Sf9, 24 h
Method in brief: as §1, with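 “Seeded” for “C6/36 cells in MEM with 10% FCS and 1.1 g/L Na2CO3, at 28 °C, antibiotic-free stock. Seeded”, “4” for “1.6”, “10^3” for “10^4”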

Row | SMILES | MIC [1] [mg/L] | IC50 [2] [mg/L] | IC50 [3] [mg/L] | IC50 [4] [mg/L] | IC50 [5] [mg/L] | IC50 [6] [mg/L] | IC50 [7] [mg/L]
1 | C=C1CC[C@@H]2[C@@]3(C)CCC[C@@]2(C(=O)OC3)[C@@H]1CC(=O)c1ccoc1 | 100 (≈ 304 µM) | > 20 | > 20 | > 20 | 72 (≈ 219 µM) | > 50 | 26 (≈ 79.2 µM)
2 | Nc1nc2c(ncn2COCCO)c(=O)[nH]1 [ACYCLOVIR] |  |  | 2 (≈ 8.88 µM) |  |  |  | 
3 | Cc1c2ccncc2c(C)c2c1[nH]c1ccccc12 [ELLIPTECINE] |  | 0.1 (≈ 0.406 µM) |  | 0.1 (≈ 0.406 µM) |  | 0.4 (≈ 1.62 µM) | 
4 | NNC(=O)c1ccncc1 [ISONIAZID] | 0.04 (≈ 0.292 µM) |  |  |  |  |  | 
5 | NC[C@H]1O[C@H](O[C@H]2[C@H](O)[C@@H](O[C@H]3O[C@H](CO)[C@@H](O)[C@H](N)[C@H]3O)[C@H](N)C[C@@H]2N)[C@H](O)[C@@H](O)[C@@H]1O.O=S(=O)(O)O [KANAMYCIN SULFATE] | 2 |  |  |  |  |  | 
6 | CO[C@@]12[C@H](COC(N)=O)C3=C(C(=O)C(C)=C(N)C3=O)N1C[C@@H]1N[C@@H]12 [MITOMYCIN] |  |  |  |  | 3 (≈ 8.97 µM) |  | 3 (≈ 8.97 µM)
7 | C=C1CC[C@@H]2[C@@]3(C)CCC[C@@]2(C(=O)OC3)[C@@H]1CCc1ccoc1 [POTAMOGETONIN] | 100 (≈ 318 µM) | > 20 | > 20 | > 20 | 22 (≈ 70 µM) | > 50 | 15 (≈ 47.7 µM)
8 | C=C1CC[C@@H]2[C@](C)(COC(C)=O)CCC[C@@]2(CO)[C@@H]1CCc1ccoc1 [POTAMOGETONOL] | 50 (≈ 139 µM) | > 20 | 3 (≈ 8.32 µM) | > 20 | 43 (≈ 119 µM) | 28 (≈ 77.7 µM) | 23 (≈ 63.8 µM)
9 | C=C1CC[C@@H]2[C@](C)(COC(C)=O)CCC[C@@]2(C=O)[C@@H]1CCc1ccoc1 [POTAMOGETONYDE] | 100 (≈ 279 µM) | > 20 | 8 (≈ 22.3 µM) | > 20 | 30 (≈ 83.7 µM) | 31 (≈ 86.5 µM) | 11 (≈ 30.7 µM)
